Laboratory results from ChEMBL document CHEMBL1154067, “Antiviral and cytotoxic activities of aminoarylazo compounds and aryltriazene derivatives” (Bioorg Med Chem, 2009).
Calls of active or inactive are those of the source.

Tested on: Bovine viral diarrhea virus 1
Experiment: Antiviral activity against Bovine viral diarrhea virus infected in MDBK cells assessed as inhibition of virus-induced cytopathicity after 3 to 4 days by MTT assay
Assay type: functional, organism-based
Settings: Bovine viral diarrhea virus isolates and strains

SMILES	EC50 [µM]
Fc1ccc(F)c(/N=N/Nc2ccccc2)c1	> 100
Cc1c(/N=N/c2cccc(C(F)(F)F)c2)ccc(NC[C@@H]2CCCN3CCCC[C@H]23)c1C	7
CN(C)CCCNc1ccc(/N=N/c2cccc([N+](=O)[O-])c2)cc1	16
Cc1ccc(/N=N/N(C)c2ccccc2)cc1	> 100
c1ccc(CN/N=N/c2ccccc2)cc1	> 100
CN(C)CCCNc1ccc(/N=N/c2c(F)cccc2F)cc1	≥ 20
Cc1ccc(/N=N/c2ccc(NCCCN(C)C)cc2)cc1	> 100

Tested on: Vaccinia virus
Experiment: Antiviral activity against Vaccinia virus after 3 days by plaque reduction assay
Assay type: functional, organism-based
Settings: Orthopoxvirus vaccinia

SMILES	Activity
Fc1ccc(F)c(/N=N/Nc2ccccc2)c1	inactive
Cc1c(/N=N/c2cccc(C(F)(F)F)c2)ccc(NC[C@@H]2CCCN3CCCC[C@H]23)c1C	inactive
CN(C)CCCNc1ccc(/N=N/c2cccc([N+](=O)[O-])c2)cc1	inactive
Cc1ccc(/N=N/N(C)c2ccccc2)cc1	inactive
c1ccc(CN/N=N/c2ccccc2)cc1	inactive
CN(C)CCCNc1ccc(/N=N/c2c(F)cccc2F)cc1	inactive
Cc1ccc(/N=N/c2ccc(NCCCN(C)C)cc2)cc1	inactive

Tested on: Human immunodeficiency virus 1
Experiment: Antiviral activity against HIV1 infected in human MT4 cells assessed as inhibition of virus-induced cytopathicity after 4 days by MTT assay
Assay type: functional, organism-based
Settings: not given

SMILES	inhibition
Fc1ccc(F)c(/N=N/Nc2ccccc2)c1	inactive
Cc1c(/N=N/c2cccc(C(F)(F)F)c2)ccc(NC[C@@H]2CCCN3CCCC[C@H]23)c1C	inactive
CN(C)CCCNc1ccc(/N=N/c2cccc([N+](=O)[O-])c2)cc1	inactive
Cc1ccc(/N=N/N(C)c2ccccc2)cc1	inactive
c1ccc(CN/N=N/c2ccccc2)cc1	inactive
CN(C)CCCNc1ccc(/N=N/c2c(F)cccc2F)cc1	inactive
Cc1ccc(/N=N/c2ccc(NCCCN(C)C)cc2)cc1	inactive

Tested on: not listed separately
Experiment: Cytotoxicity against MDBK cells after 48 to 96 hrs by MTT assay
Assay type: cell-based, Bos taurus
Settings: cattle, mdbk
Outline: (§1)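 Mock-infected cells in maintenance medium, MDBK at 6 × 10^5 and BHK at 1 × 10^6 cells/mL initial density, with or without serial compound dilutions. Run in parallel with antiviral assays. Viability by MTT after 48–96 h at 37 °C, 5% CO2. CC50 = concentration reducing viability 50%.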

SMILES	CC50 [µM]
Fc1ccc(F)c(/N=N/Nc2ccccc2)c1	> 100
Cc1c(/N=N/c2cccc(C(F)(F)F)c2)ccc(NC[C@@H]2CCCN3CCCC[C@H]23)c1C	52
CN(C)CCCNc1ccc(/N=N/c2cccc([N+](=O)[O-])c2)cc1	33
Cc1ccc(/N=N/N(C)c2ccccc2)cc1	> 100
c1ccc(CN/N=N/c2ccccc2)cc1	> 100
CN(C)CCCNc1ccc(/N=N/c2c(F)cccc2F)cc1	20
Cc1ccc(/N=N/c2ccc(NCCCN(C)C)cc2)cc1	> 100

Tested on: Coxsackievirus B2
Experiment: Antiviral activity against Coxsackie virus type B2 virus infected in african green monkey Vero-76 cells after 3 days by plaque reduction assay
Assay type: functional, organism-based
Settings: Enterovirus B, Vero 76, 72 h
Outline: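 Vero 76 cells seeded at 2 × 10^5 cells/well, grown overnight to confluence at 37 °C in 5% CO2, then infected at 50–100 PFU/well. Unadsorbed virus removed. Overlay of DMEM with 1% inactivated FCS and 0.75% methylcellulose, with or without serial compound dilutions. After 3 days at 37 °C, fixed and stained with crystal violet in PBS/50% ethanol; plaques counted. EC50 is the concentration reducing plaque number by 50%.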

SMILES	EC50 [µM]
Fc1ccc(F)c(/N=N/Nc2ccccc2)c1	12
Cc1c(/N=N/c2cccc(C(F)(F)F)c2)ccc(NC[C@@H]2CCCN3CCCC[C@H]23)c1C	> 80
CN(C)CCCNc1ccc(/N=N/c2cccc([N+](=O)[O-])c2)cc1	11
Cc1ccc(/N=N/N(C)c2ccccc2)cc1	> 58
c1ccc(CN/N=N/c2ccccc2)cc1	> 100
CN(C)CCCNc1ccc(/N=N/c2c(F)cccc2F)cc1	> 65
Cc1ccc(/N=N/c2ccc(NCCCN(C)C)cc2)cc1	> 50

Tested on: Mammalian orthoreovirus 1
Experiment: Antiviral activity against Reovirus-1 infected in BHK-21 cells assessed as inhibition of virus-induced cytopathicity after 3 to 4 days by MTT assay
Assay type: functional, organism-based
Settings: Mammalian orthoreovirus 1, BHK-21
Outline: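 BHK-21 cells seeded at 5 × 10^4 cells/well, grown overnight to confluent monolayers at 37 °C in 5% CO2, then infected at m.o.i. 0.01 in serum-free medium. One hour later, MEM Earle's with 1% final inactivated FCS added, with or without serial compound dilutions. Viability read by MTT after 3–4 days at 37 °C. EC50 is the concentration giving 50% protection from cytopathogenicity.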

SMILES	EC50 [µM]
Fc1ccc(F)c(/N=N/Nc2ccccc2)c1	> 100
Cc1c(/N=N/c2cccc(C(F)(F)F)c2)ccc(NC[C@@H]2CCCN3CCCC[C@H]23)c1C	> 100
CN(C)CCCNc1ccc(/N=N/c2cccc([N+](=O)[O-])c2)cc1	> 20
Cc1ccc(/N=N/N(C)c2ccccc2)cc1	> 100
c1ccc(CN/N=N/c2ccccc2)cc1	> 100
CN(C)CCCNc1ccc(/N=N/c2c(F)cccc2F)cc1	12
Cc1ccc(/N=N/c2ccc(NCCCN(C)C)cc2)cc1	> 100

Tested on: MT4
Experiment: Cytotoxicity against human MT4 cells after 96 hrs by MTT assay
Assay type: cell-based
Settings: mt4, 96 h
Outline: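 Exponentially growing mock-infected MT-4 seeded at 1 × 10^5 cells/mL in RPMI-1640 with 10% FCS, penicillin and streptomycin. Incubated with or without serial compound dilutions at 37 °C, 5% CO2. Viability by MTT after 96 h. CC50 = concentration reducing viability 50%.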

SMILES	CC50 [µM]
Fc1ccc(F)c(/N=N/Nc2ccccc2)c1	100
Cc1c(/N=N/c2cccc(C(F)(F)F)c2)ccc(NC[C@@H]2CCCN3CCCC[C@H]23)c1C	77
CN(C)CCCNc1ccc(/N=N/c2cccc([N+](=O)[O-])c2)cc1	14
Cc1ccc(/N=N/N(C)c2ccccc2)cc1	45
c1ccc(CN/N=N/c2ccccc2)cc1	42
CN(C)CCCNc1ccc(/N=N/c2c(F)cccc2F)cc1	35
Cc1ccc(/N=N/c2ccc(NCCCN(C)C)cc2)cc1	17

Tested on: Respiratory syncytial virus
Experiment: Antiviral activity against Respiratory syncytial virus A2 infected in Vero-76 cells after 5 days by plaque reduction assay
Assay type: functional, organism-based
Settings: human respiratory syncytial virus, A2, Vero 76, 120 h

SMILES	EC50 [µM]
Fc1ccc(F)c(/N=N/Nc2ccccc2)c1	10
Cc1c(/N=N/c2cccc(C(F)(F)F)c2)ccc(NC[C@@H]2CCCN3CCCC[C@H]23)c1C	> 80
CN(C)CCCNc1ccc(/N=N/c2cccc([N+](=O)[O-])c2)cc1	> 25
Cc1ccc(/N=N/N(C)c2ccccc2)cc1	> 58
c1ccc(CN/N=N/c2ccccc2)cc1	> 100
CN(C)CCCNc1ccc(/N=N/c2c(F)cccc2F)cc1	> 65
Cc1ccc(/N=N/c2ccc(NCCCN(C)C)cc2)cc1	> 50

Tested on: Yellow fever virus
Experiment: Antiviral activity against Yellow fever virus infected in BHK-21 cells assessed as inhibition of virus-induced cytopathicity after 3 to 4 days by MTT assay
Assay type: functional, organism-based
Settings: not given

SMILES	EC50 [µM]
Fc1ccc(F)c(/N=N/Nc2ccccc2)c1	> 100
Cc1c(/N=N/c2cccc(C(F)(F)F)c2)ccc(NC[C@@H]2CCCN3CCCC[C@H]23)c1C	> 100
CN(C)CCCNc1ccc(/N=N/c2cccc([N+](=O)[O-])c2)cc1	7
Cc1ccc(/N=N/N(C)c2ccccc2)cc1	> 100
c1ccc(CN/N=N/c2ccccc2)cc1	> 100
CN(C)CCCNc1ccc(/N=N/c2c(F)cccc2F)cc1	10
Cc1ccc(/N=N/c2ccc(NCCCN(C)C)cc2)cc1	> 100

Tested on: not listed separately
Experiment: Cytotoxicity against hamster BHK21 cells assessed as reduction in cell viability after 48 to 96 hrs by MTT assay
Assay type: cell-based, Mesocricetus auratus, BHK-21
Settings: bhk-21
Outline: as §1

SMILES	CC50 [µM]
Fc1ccc(F)c(/N=N/Nc2ccccc2)c1	> 100
Cc1c(/N=N/c2cccc(C(F)(F)F)c2)ccc(NC[C@@H]2CCCN3CCCC[C@H]23)c1C	≥ 100
CN(C)CCCNc1ccc(/N=N/c2cccc([N+](=O)[O-])c2)cc1	20
Cc1ccc(/N=N/N(C)c2ccccc2)cc1	> 100
c1ccc(CN/N=N/c2ccccc2)cc1	> 100
CN(C)CCCNc1ccc(/N=N/c2c(F)cccc2F)cc1	43
Cc1ccc(/N=N/c2ccc(NCCCN(C)C)cc2)cc1	> 100

Tested on: Human alphaherpesvirus 1
Experiment: Antiviral activity against HSV1 infected in Vero-76 cells after 3 days by plaque reduction assay
Assay type: functional, organism-based
Settings: Human alphaherpesvirus 1, Vero 76, 72 h

SMILES	EC50 [µM]
Fc1ccc(F)c(/N=N/Nc2ccccc2)c1	55
Cc1c(/N=N/c2cccc(C(F)(F)F)c2)ccc(NC[C@@H]2CCCN3CCCC[C@H]23)c1C	> 80
CN(C)CCCNc1ccc(/N=N/c2cccc([N+](=O)[O-])c2)cc1	6
Cc1ccc(/N=N/N(C)c2ccccc2)cc1	> 58
c1ccc(CN/N=N/c2ccccc2)cc1	> 100
CN(C)CCCNc1ccc(/N=N/c2c(F)cccc2F)cc1	> 65
Cc1ccc(/N=N/c2ccc(NCCCN(C)C)cc2)cc1	> 50

Tested on: Poliovirus 1
Experiment: Antiviral activity against Human poliovirus 1 strain Sabin after 2 days by plaque reduction assay
Assay type: functional
Settings: not given

SMILES	Activity
Cc1c(/N=N/c2cccc(C(F)(F)F)c2)ccc(NC[C@@H]2CCCN3CCCC[C@H]23)c1C	inactive
CN(C)CCCNc1ccc(/N=N/c2cccc([N+](=O)[O-])c2)cc1	inactive
CN(C)CCCNc1ccc(/N=N/c2c(F)cccc2F)cc1	inactive
Cc1ccc(/N=N/c2ccc(NCCCN(C)C)cc2)cc1	inactive

Same assay, conditions: Enterovirus C, 48 h

SMILES	EC50 [µM]
Fc1ccc(F)c(/N=N/Nc2ccccc2)c1	> 80
Cc1ccc(/N=N/N(C)c2ccccc2)cc1	> 58
c1ccc(CN/N=N/c2ccccc2)cc1	> 100

Tested on: Vero
Experiment: Cytotoxicity against african green monkey Vero 76 cells by crystal violet staining
Assay type: cell-based
Settings: chlorocebus sabaeus, vero
Outline: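 Mock-infected Vero 76 seeded at 4 × 10^5 cells/mL, run in parallel with plaque assays, with or without serial compound dilutions. Cell number of monolayers determined by crystal violet staining. CC50 = concentration reducing viable cell number 50%.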

SMILES	CC50 [µM]
Fc1ccc(F)c(/N=N/Nc2ccccc2)c1	80
Cc1c(/N=N/c2cccc(C(F)(F)F)c2)ccc(NC[C@@H]2CCCN3CCCC[C@H]23)c1C	80
CN(C)CCCNc1ccc(/N=N/c2cccc([N+](=O)[O-])c2)cc1	25
Cc1ccc(/N=N/N(C)c2ccccc2)cc1	58
c1ccc(CN/N=N/c2ccccc2)cc1	100
CN(C)CCCNc1ccc(/N=N/c2c(F)cccc2F)cc1	65
Cc1ccc(/N=N/c2ccc(NCCCN(C)C)cc2)cc1	50

Tested on: Vesicular stomatitis virus
Experiment: Antiviral activity against Vesicular stomatitis virus after 2 days by plaque reduction assay
Assay type: functional, organism-based
Settings: not given

SMILES	Activity
Fc1ccc(F)c(/N=N/Nc2ccccc2)c1	inactive
Cc1c(/N=N/c2cccc(C(F)(F)F)c2)ccc(NC[C@@H]2CCCN3CCCC[C@H]23)c1C	inactive
CN(C)CCCNc1ccc(/N=N/c2cccc([N+](=O)[O-])c2)cc1	inactive
Cc1ccc(/N=N/N(C)c2ccccc2)cc1	inactive
c1ccc(CN/N=N/c2ccccc2)cc1	inactive
CN(C)CCCNc1ccc(/N=N/c2c(F)cccc2F)cc1	inactive
Cc1ccc(/N=N/c2ccc(NCCCN(C)C)cc2)cc1	inactive
